Measured values from ChEMBL document CHEMBL4414574, “Structure-Based Discovery and Development of a Series of Potent and Selective Bromodomain and Extra-Terminal Protein Inhibitors” (J Med Chem, 2019).
The source made the active and inactive calls. The calls are words filed in the database; no cut-off is given here.

Assays:
[1] = test system: MV4-11; assay: Induction of apoptosis in human MV4-11 cells assessed as increase in cleaved caspase-9 level after 24 hrs by Western blot analysis; type: functional, cell-based
Summary of the method: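 MV4-11 cells exposed to test agent at the indicated doses for 24 h. Lysates immunoblotted for full-length and cleaved caspase-3, -7, -8 and -9, with GAPDH as the loading reference.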

[2] = target: SWI/SNF-related matrix-associated actin-dependent regulator of chromatin subfamily A member 4 (Homo sapiens) (UniProt P51532); assay: Binding affinity to human partial length SMARCA4 (A1448 to S1575 residues) expressed in Escherichia coli BL21 cells assessed as residual binding level at 1 uM measured after 1 hr by quantitative PCR based BROMOscan assay relative to control
Summary of the method: (§1)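 Bromodomain panel screen (32 bromodomains) run at 1 μM single concentration; primary binding reported as 'Percent Control', lower values meaning stronger interaction.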

[3] = Half life in rat brain at 50 mg/kg, po; type: ADME, organism-based
[4] = target: Cytochrome P450 2D6 (Homo sapiens, UniProt P10635); assay: Time-dependent inhibition of CYP2D6 in human liver microsomes at 10 uM using dextromethorphan as substrate preincubated up to 30 mins followed by NADPH generating system addition and measured after 10 mins; type: ADME
Summary of the method: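 Human liver microsomes 0.2 mg/mL, 100 mM phosphate pH 7.4, 10 μM test compound, preincubated 0, 5, 10 and 30 min at 37 °C; then NADPH plus probe cocktail (5 μM midazolam, 50 μM testosterone, 5 μM dextromethorphan, 10 μM diclofenac, 50 μM phenacetin, 50 μM S-(+)-mephenytoin) added; 10 min reaction; kobs in units of 10^-4/min.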

[5] = test system: BT-549; assay: Antiproliferative activity against human BT549 cells after 72 hrs by CCK8 or SRB assay; type: functional, cell-based
[6] = test system: MV4-11; assay: Induction of apoptosis in human MV4-11 cells assessed as decrease in full-length caspase-8 level at 10 to 1000 nM after 24 hrs by Western blot analysis; type: functional, cell-based
Summary of the method: (§2)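 MV4-11 cells exposed to compound at the indicated doses for 24 h; lysates probed by Western blotting for the target protein, with GAPDH as loading control.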

[7] = test system: MV4-11; assay: Induction of apoptosis in human MV4-11 cells assessed as reduction in BCL-2 level after 24 hrs by Western blot analysis; type: functional, cell-based; summary of the method: as §2
[8] = organism: Homo sapiens; assay: Antiproliferative activity against human TY82 cells after 72 hrs by CCK8 or SRB assay; type: functional, cell-based
[9] = target: Bromodomain-containing protein 3 (Homo sapiens) (UniProt Q15059); assay: Binding affinity to human partial length BRD3 bromodomain 2 (G306 to P416 residues) expressed in Escherichia coli BL21 cells assessed as residual binding level at 1 uM measured after 1 hr by quantitative PCR based BROMOscan assay relative to control
Summary of the method: (§3)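 A BROMOScan competition-binding panel of 32 bromodomains was run at a single 1 μM compound concentration. Results are primary-screen 'Percent Control', where lower values indicate stronger binding.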

[10] = target: Insulin-like growth factor 1 receptor (Homo sapiens) (UniProt P08069); assay: Inhibition of IGF1R (unknown origin) at 10 uM using poly (Glu, Tyr) 4:1 as substrate after 60 mins by ELISA
[11] = Tmax in rat plasma at 10 mg/kg, po; type: ADME, organism-based
Summary of the method: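 Oral dosing in 1% DMSO/0.5% HPMC vehicle (dog 3 mg/kg; rat 10 mg/kg); plasma drug levels measured.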

[12] = target: Bromodomain-containing protein 9 (Homo sapiens) (UniProt Q9H8M2); assay: Binding affinity to human partial length BRD9 (R130 to V259 residues) expressed in Escherichia coli BL21 cells assessed as residual binding level at 1 uM measured after 1 hr by quantitative PCR based BROMOscan assay relative to control; summary of the method: as §3
[13] = target: Bromodomain testis-specific protein (Homo sapiens) (UniProt Q58F21); assay: Binding affinity to human partial length BRDT bromodomain 2 (K250 to E382 residues) expressed in Escherichia coli BL21 cells assessed as residual binding level at 1 uM measured after 1 hr by quantitative PCR based BROMOscan assay relative to control; summary of the method: as §3
[14] = AUC (0 to t) in ICR mouse at 10 mg/kg, po administered via gavage measured after 0.25 to 24 hrs by UPLC/MS analysis; type: ADME, organism-based; design: time 0.25-24 hr, dose 10 mg/kg, route oral; conditions: in vivo
Summary of the method: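 Male ICR mice were dosed orally in 1% DMSO/0.5% HPMC vehicle. Plasma (and brain, where stated) concentrations gave Tmax, Cmax, T1/2, AUC0-t and AUC0-inf.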

[15] = target: Bromodomain-containing protein 2 (Homo sapiens) (UniProt P25440); assay: Binding affinity to human partial length BRD2 bromodomain 2 isoform 1 (E348 to D455 residues) expressed in Escherichia coli BL21 cells assessed as residual binding level at 1 uM measured after 1 hr by quantitative PCR based BROMOscan assay relative to control; summary of the method: as §3
[16] = target: Bromodomain and WD repeat-containing protein 1 (Homo sapiens) (UniProt Q9NSI6); assay: Binding affinity to human partial length BRWD1 (A1310 to E1430 residues) expressed in Escherichia coli BL21 cells assessed as residual binding level at 1 uM measured after 1 hr by quantitative PCR based BROMOscan assay relative to control; summary of the method: as §3
[17] = Half life in ICR mouse brain at 50 mg/kg, po administered via gavage measured after 0.25 to 24 hrs by UPLC/MS analysis; type: ADME, organism-based
Summary of the method: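 Male ICR mice dosed orally in 1% DMSO/0.5% HPMC vehicle; plasma or brain drug levels used to derive Tmax, Cmax, AUC0-t, AUC0-inf and T1/2.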

[18] = test system: MV4-11; assay: Antiproliferative activity against human MV4-11 cells after 72 hrs by CCK8 or SRB assay; type: functional, cell-based
[19] = test system: Hep 3B2; assay: Antiproliferative activity against human Hep3B cells after 72 hrs by CCK8 or SRB assay; type: functional, cell-based
[20] = Bioavailability in dog at 1 mg/kg, iv; type: ADME, organism-based, Canis lupus familiaris; conditions: in vivo
[21] = target: Transcription initiation factor TFIID subunit 1-like (Homo sapiens) (UniProt Q8IZX4); assay: Binding affinity to human partial length TAF1L bromodomain 2 (Q1523 to D1654 residues) expressed in Escherichia coli BL21 cells assessed as residual binding level at 1 uM measured after 1 hr by quantitative PCR based BROMOscan assay relative to control; summary of the method: as §1
[22] = target: Bromodomain-containing protein 4 (Homo sapiens, UniProt O60885); assay: Inhibition of BRD4 bromodomain 1 (unknown origin)
Summary of the method: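 BRD4 BD1 (His6-tagged, E. coli BL21(DE3)-expressed, Ni-NTA purified) at 10 nM with 5 nM FITC-labelled (+)-JQ1 tracer; 50 mM HEPES pH 7.4, 150 mM NaCl, 0.5 mM CHAPS, DMSO 2‰ final; graded inhibitor; 4 h dark equilibration at room temperature; fluorescence anisotropy read (ex 485/em 530 nm). IC50 from two independent experiments in duplicate, mean ± SEM.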

[23] = target: Bromodomain-containing protein 1 (Homo sapiens) (UniProt O95696); assay: Binding affinity to human partial length BRD1 (E556 to A688 residues) expressed in Escherichia coli BL21 cells assessed as residual binding level at 1 uM measured after 1 hr by quantitative PCR based BROMOscan assay relative to control; summary of the method: as §3
[24] = test system: MV4-11; assay: Induction of apoptosis in human MV4-11 cells assessed as reduction in c-IAP1 level after 24 hrs by Western blot analysis; type: functional, cell-based

Sequence of SWI/SNF-related matrix-associated actin-dependent regulator of chromatin subfamily A member 4 (Homo sapiens) (P51532 whole entry, the tested form may be a part): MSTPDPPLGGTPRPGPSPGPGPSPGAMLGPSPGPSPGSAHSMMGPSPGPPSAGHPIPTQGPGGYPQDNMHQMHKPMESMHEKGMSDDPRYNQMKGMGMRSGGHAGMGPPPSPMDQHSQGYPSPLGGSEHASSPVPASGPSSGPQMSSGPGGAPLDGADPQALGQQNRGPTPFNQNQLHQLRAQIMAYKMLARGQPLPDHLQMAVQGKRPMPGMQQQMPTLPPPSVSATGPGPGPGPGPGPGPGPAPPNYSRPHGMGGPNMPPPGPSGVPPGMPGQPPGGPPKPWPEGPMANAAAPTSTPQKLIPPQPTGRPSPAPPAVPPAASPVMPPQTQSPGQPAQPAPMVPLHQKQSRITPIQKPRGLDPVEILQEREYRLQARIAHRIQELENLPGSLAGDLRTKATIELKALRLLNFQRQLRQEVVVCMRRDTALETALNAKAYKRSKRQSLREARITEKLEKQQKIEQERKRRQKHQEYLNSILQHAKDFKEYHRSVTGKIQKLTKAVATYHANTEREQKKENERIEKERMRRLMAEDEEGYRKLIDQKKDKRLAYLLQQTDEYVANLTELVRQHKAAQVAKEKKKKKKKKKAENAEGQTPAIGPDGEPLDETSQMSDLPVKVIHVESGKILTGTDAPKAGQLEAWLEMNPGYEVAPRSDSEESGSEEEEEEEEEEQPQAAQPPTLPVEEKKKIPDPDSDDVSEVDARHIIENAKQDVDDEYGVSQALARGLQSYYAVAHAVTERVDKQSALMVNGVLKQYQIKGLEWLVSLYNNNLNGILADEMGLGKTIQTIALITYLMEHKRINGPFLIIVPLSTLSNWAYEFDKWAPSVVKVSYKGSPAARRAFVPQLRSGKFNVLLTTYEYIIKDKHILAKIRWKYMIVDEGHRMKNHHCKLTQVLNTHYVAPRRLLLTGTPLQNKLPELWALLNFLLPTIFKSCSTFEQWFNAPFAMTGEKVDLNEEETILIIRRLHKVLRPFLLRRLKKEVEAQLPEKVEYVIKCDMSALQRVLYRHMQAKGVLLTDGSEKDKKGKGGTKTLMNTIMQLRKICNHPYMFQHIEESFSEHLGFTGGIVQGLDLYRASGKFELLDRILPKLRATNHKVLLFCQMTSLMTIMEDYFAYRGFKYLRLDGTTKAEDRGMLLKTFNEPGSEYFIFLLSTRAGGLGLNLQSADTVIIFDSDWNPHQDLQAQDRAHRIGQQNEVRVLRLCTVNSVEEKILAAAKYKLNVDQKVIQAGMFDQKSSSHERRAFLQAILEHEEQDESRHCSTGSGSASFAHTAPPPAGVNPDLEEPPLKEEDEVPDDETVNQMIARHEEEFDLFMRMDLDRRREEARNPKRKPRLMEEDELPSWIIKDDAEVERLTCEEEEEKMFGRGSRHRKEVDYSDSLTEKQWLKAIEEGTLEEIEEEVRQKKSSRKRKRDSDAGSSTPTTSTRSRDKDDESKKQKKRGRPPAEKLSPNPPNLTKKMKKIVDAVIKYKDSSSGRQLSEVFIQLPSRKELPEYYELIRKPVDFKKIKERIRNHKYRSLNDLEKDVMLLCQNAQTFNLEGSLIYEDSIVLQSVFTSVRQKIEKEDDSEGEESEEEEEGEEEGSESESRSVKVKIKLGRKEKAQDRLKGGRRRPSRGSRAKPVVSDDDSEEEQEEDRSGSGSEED
Sequence of Bromodomain-containing protein 2 (Homo sapiens) (P25440 whole entry, looked up, the tested form may be a part, canonical isoform): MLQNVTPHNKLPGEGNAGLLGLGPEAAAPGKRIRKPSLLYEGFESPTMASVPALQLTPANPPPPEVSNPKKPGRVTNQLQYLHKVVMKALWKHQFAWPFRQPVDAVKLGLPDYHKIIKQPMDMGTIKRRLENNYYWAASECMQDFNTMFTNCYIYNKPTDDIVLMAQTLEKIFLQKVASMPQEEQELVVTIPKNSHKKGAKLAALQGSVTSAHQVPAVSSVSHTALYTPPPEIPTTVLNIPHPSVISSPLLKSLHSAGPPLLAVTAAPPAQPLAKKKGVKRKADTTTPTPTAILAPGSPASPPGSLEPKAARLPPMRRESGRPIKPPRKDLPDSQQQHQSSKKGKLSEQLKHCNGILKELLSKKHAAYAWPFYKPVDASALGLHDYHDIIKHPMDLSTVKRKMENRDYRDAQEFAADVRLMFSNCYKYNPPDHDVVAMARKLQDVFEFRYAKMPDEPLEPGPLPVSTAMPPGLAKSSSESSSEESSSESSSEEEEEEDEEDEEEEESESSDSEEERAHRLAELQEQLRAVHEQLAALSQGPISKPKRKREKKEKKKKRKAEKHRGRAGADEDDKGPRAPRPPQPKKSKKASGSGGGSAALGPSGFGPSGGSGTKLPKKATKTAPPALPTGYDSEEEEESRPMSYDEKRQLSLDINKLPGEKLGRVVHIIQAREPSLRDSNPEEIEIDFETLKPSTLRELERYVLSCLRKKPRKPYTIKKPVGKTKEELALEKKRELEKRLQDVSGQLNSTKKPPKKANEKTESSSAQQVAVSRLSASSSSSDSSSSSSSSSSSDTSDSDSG
Sequence of Bromodomain and WD repeat-containing protein 1 (Homo sapiens) (Q9NSI6 whole entry, the tested form may be a part): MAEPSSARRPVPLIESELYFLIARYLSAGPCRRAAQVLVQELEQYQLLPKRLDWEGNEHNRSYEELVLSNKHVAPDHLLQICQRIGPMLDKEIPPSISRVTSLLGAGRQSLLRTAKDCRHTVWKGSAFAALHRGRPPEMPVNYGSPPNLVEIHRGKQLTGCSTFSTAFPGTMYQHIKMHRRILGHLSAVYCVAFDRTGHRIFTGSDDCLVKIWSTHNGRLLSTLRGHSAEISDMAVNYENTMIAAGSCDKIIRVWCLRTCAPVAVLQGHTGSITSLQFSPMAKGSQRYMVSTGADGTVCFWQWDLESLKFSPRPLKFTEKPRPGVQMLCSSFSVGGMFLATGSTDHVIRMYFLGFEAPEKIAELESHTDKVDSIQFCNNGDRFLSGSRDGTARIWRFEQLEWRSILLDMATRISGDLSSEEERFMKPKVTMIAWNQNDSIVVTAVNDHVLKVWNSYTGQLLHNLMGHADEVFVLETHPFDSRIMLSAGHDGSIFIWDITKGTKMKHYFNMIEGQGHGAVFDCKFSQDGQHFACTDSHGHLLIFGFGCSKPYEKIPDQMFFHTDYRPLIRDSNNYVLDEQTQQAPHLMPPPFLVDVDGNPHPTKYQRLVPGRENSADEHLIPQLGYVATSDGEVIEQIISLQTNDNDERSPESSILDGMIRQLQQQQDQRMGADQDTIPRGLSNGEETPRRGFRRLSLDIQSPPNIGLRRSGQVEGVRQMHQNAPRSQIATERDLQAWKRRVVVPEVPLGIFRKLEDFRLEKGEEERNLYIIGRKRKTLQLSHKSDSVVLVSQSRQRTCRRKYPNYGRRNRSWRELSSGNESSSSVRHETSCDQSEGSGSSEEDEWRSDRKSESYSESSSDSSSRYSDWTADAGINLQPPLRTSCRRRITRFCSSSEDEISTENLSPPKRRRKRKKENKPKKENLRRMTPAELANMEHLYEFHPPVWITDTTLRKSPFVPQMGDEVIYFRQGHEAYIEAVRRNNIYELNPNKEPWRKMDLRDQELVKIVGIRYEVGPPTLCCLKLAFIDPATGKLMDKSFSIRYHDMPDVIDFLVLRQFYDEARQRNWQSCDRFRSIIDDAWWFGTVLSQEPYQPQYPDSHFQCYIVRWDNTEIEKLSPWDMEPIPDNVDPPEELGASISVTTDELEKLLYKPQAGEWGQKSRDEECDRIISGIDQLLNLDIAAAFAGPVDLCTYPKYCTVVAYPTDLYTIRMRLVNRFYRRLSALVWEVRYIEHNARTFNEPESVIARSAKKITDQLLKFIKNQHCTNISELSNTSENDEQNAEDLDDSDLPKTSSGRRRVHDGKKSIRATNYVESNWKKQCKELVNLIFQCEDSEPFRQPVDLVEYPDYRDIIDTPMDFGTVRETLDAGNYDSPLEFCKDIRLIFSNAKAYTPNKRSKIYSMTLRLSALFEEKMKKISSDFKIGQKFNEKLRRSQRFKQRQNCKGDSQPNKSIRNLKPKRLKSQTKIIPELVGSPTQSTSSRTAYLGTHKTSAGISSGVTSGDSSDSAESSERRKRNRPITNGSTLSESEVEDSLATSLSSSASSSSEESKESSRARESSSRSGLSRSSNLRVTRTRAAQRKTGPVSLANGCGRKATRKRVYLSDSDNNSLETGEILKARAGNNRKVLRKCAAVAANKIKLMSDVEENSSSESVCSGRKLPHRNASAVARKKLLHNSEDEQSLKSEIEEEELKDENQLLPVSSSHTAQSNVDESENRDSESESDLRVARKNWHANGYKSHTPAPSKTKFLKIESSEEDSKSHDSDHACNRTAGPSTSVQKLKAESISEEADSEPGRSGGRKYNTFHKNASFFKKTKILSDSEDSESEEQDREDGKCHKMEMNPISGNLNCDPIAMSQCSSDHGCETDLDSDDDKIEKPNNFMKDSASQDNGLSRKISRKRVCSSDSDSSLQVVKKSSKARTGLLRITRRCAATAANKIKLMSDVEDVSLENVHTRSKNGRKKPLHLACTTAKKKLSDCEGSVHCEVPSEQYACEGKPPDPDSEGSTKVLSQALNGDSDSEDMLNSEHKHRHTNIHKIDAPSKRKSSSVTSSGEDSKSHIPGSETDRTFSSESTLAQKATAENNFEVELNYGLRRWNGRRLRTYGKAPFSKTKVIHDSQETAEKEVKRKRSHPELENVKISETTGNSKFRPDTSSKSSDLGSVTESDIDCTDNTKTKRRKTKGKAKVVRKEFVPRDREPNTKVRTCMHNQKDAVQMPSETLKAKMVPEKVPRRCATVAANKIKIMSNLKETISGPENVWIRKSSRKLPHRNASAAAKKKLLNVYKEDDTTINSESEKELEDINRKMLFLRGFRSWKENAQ

**Q.** With Cc1ccc(-n2nc(C(=O)N3C[C@@H](C)N[C@@H](C)C3)nc2-c2ccc3c(c2)N(C2CCCC2)[C@H](C)C(=O)N3C)cc1 as the molecule, how does the Activity [1] read?
**A.** Dose-dependent effect

**Q.** And the Activity [2]?
**A.** 70 to 100%

**Q.** What about the half-life [3] of the same molecule?
**A.** 9.3 h

**Q.** What about the TDI [4] of the same molecule?
**A.** Not Active

**Q.** What about the Activity [5] of the same molecule?
**A.** Active

**Q.** What about the Activity [6] of the same molecule?
**A.** Active

**Q.** And the Activity [7]?
**A.** Dose-dependent effect

**Q.** And the Activity [8]?
**A.** Active

**Q.** And the Activity [9]?
**A.** < 5%

**Q.** And the inhibition [10]?
**A.** Active

**Q.** And the Tmax [11]?
**A.** 2.3 h

**Q.** And the Activity [12]?
**A.** 70 to 100%

**Q.** And the Activity [13]?
**A.** < 5%

**Q.** What about the AUC(0-t) [14] of the same molecule?
**A.** 7380 ng·h/mL

**Q.** And the Activity [15]?
**A.** < 5%

**Q.** What about the Activity [16] of the same molecule?
**A.** 70 to 100%

**Q.** What about the half-life [17] of the same molecule?
**A.** 3 h

**Q.** And the Activity [18]?
**A.** Active

**Q.** And the Activity [19]?
**A.** Active

**Q.** And the bioavailability [20]?
**A.** 34.3%

**Q.** And the Activity [21]?
**A.** 20 to 50%

**Q.** And the inhibition [22]?
**A.** Active

**Q.** What about the Activity [23] of the same molecule?
**A.** 50 to 70%

**Q.** What about the Activity [24] of the same molecule?
**A.** Dose-dependent effect
